Experimental data gathered from unrelated publications.
Each line is one published result; the experiments were not run side by side.

| Compound | tested on | assay | system | conditions | quantity | value |
| --- | --- | --- | --- | --- | --- | --- |
| COc1ccc2c(c1)c(=O)c(C(=O)N/N=C/c1ccc([N+](=O)[O-])s1)cn2Cc1ccccc1 | Trypanosoma brucei | parasite growth, resazurin | – | 72 h | EC50 | 0.41 µM |
| CC(C)(C)OC(=O)N[C@H]1CCN(c2cc(C(=O)NCC(=O)O)ccc2NC(=O)c2cc(Br)c(Br)[nH]2)C1 | Enterococcus faecium | microbial growth, broth dilution | ATCC35667 | – | MIC | > 32 µg/mL |
| Nc1ccc(/C=C/C(=O)NCc2cc3cc(-c4ccc(C(=O)N5CCC(F)(F)CC5)cc4)cc(-c4ccc(F)cc4)c3o2)cn1 | CFPAC-1 | cell growth or viability, CCK-8 | – | 72 h | IC50 | > 20 µM |
| Cc1cc(C)c(C#N)c(SC2COc3ccccc3C2=O)n1 (stereo not drawn) | Trypanosoma brucei | parasite growth, resazurin | – | – | EC50 | 51.2 µM |
| Cl.N[C@@H]1CCN(c2cc(C(=O)NCC(=O)O)ccc2NC(=O)c2cc(Br)c(Br)[nH]2)C1 | Enterococcus faecium | microbial growth, broth dilution | ATCC35667 | – | MIC | > 32 µg/mL |
| Cn1nnc(-c2cccnc2SCC(=O)c2ccc(F)cc2)n1 | Trypanosoma brucei | parasite growth, resazurin | RHODESIENSE | – | EC50 | > 64 µM |
| Cc1[nH]c(C(=O)Nc2ccc(C(=O)NCC(=O)O)cc2N2CC[C@@H](NC(=O)OC(C)(C)C)C2)c(Cl)c1Cl | Enterococcus faecium | microbial growth, broth dilution | ATCC35667 | – | MIC | > 32 µg/mL |
| Cc1cc(C)c(C#N)c(SCC(=O)Nc2ccccc2)n1 | Trypanosoma brucei | parasite growth, resazurin | – | – | EC50 | > 64 µM |
| Nc1ccc(/C=C/C(=O)N2CCc3c(oc4c(-c5ccc(F)cc5)cc(-c5ccc(C(=O)N6CCC(F)(F)CC6)nn5)cc34)C2)cn1 | CFPAC-1 | cell growth or viability, CCK-8 | – | 72 h | IC50 | > 20 µM |
| C=CC(=O)NC1CCN(c2ncc3ncnc(Nc4ccc(Oc5ccc6c(c5)ncn6C)c(C)c4)c3n2)CC1 | HCC95 | cell growth or viability | – | – | EC50 | 2.07 µM |
| NNC(=O)c1cn(Cc2ccccc2)c2ccc(Oc3ccccc3)cc2c1=O | Trypanosoma brucei | parasite growth, resazurin | – | 72 h | EC50 | 0.43 µM |
| Cc1cc(C)c(C#N)c(SCC(=O)c2cccc(N)c2)n1 | Trypanosoma brucei | parasite growth, resazurin | – | – | EC50 | > 64 µM |
| O=C(O)c1ccc2c(c1)nc(Nc1cccc(Cl)c1)c1ccncc12 | SK-MES-1 | cell growth or viability, crystal violet | – | 48 h | IC50 | 4.6 µM |
| Cc1cc(C)c(C#N)c(SCC(=O)c2ccccn2)n1 | Trypanosoma brucei | parasite growth, resazurin | RHODESIENSE | – | EC50 | 18 µM |
| Cc1[nH]c(C(=O)Nc2ccc(C(=O)NCC(=O)O)cc2N2CC[C@H](N)C2)c(Cl)c1Cl.Cl | Enterococcus faecium | microbial growth, broth dilution | ATCC35667 | – | MIC | > 32 µg/mL |
